Where a SMILES comes first, the peptide text is derived from it. [ ]: non-standard residue; d: D form. ξ: configuration not given here. Bip = N[C@@H](Cc1ccc(-c2ccccc2)cc1)C(=O)O; ξBip = NC(Cc1ccc(-c2ccccc2)cc1)C(=O)O; ξDip = NC(C(=O)O)C(c1ccccc1)c1ccccc1
What was measured:
Ramos = assay: Cytotoxicity against human Ramos cells assessed as inhibition of cell proliferation incubated for 4 hrs by MTS assay; format: functional, cell-based
Summary of the method: (§1)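 Cells grown in RPMI-1640 with 2 mM L-glutamine and 10% FBS, plated, then held 24 h at 37 °C. Adherent lines washed once in FBS-free medium. Cells exposed 4 h at 37 °C, 5% CO2 in FBS-free medium to 10 concentrations (1/4 steps, 400 μM top). 1% Triton X-100 served as positive control. MTS/PMS added for 2 h, then OD 490 nm read. IC50 from semilog curves; three independent experiments, quadruplicate wells.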

[1] = Cytotoxicity against human MRC5 cells assessed as inhibition of cell proliferation incubated for 4 hrs by MTT assay; format: toxicity, cell-based
Summary of the method: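 MRC-5 human embryonic lung fibroblasts cultured in MEM with 2 mM L-glutamine and 10% FBS, without antibiotics, at 37 °C in humidified 5% CO2. Cultures were tested for mycoplasma. IC50 from three or more independent measurements, given as mean ± SD.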

HL-60 = assay: Cytotoxicity against human HL-60 cells assessed as inhibition of cell proliferation incubated for 4 hrs by MTS assay; format: functional, cell-based; conditions: HL-60, 4 h; summary of the method: as §1
MCF7 = assay: Cytotoxicity against human MCF7 cells transfected with MDR1 assessed as inhibition of cell proliferation incubated for 4 hrs by MTS assay; format: functional, cell-based; conditions: MCF7, 4 h; summary of the method: as §1
CEM-VLB = assay: Cytotoxicity against human CCRF-CEM/VLB cells assessed as inhibition of cell proliferation incubated for 4 hrs by MTS assay; format: functional, cell-based; summary of the method: as §1
RPMI-8226 = assay: Cytotoxicity against human RPMI-8226 cells assessed as inhibition of cell proliferation incubated for 4 hrs by MTS assay; format: functional, cell-based; conditions: RPMI-8226, 4 h; summary of the method: as §1
MDA-MB-231 = assay: Cytotoxicity against human MDA-MB-231 cells assessed as inhibition of cell proliferation incubated for 4 hrs by MTS assay; format: functional, cell-based; conditions: MDA-MB-231, 4 h; summary of the method: as §1
T47D = assay: Cytotoxicity against human T47D cells assessed as inhibition of cell proliferation incubated for 4 hrs by MTS assay; format: functional, cell-based; summary of the method: as §1
HT-29 = assay: Cytotoxicity against human HT-29 cells assessed as inhibition of cell proliferation incubated for 4 hrs by MTS assay; format: functional, cell-based; conditions: HT-29, 4 h; summary of the method: as §1
786-0 = assay: Cytotoxicity against human 786-0 cells assessed as inhibition of cell proliferation incubated for 4 hrs by MTS assay; format: functional, cell-based; conditions: 786-0, 4 h; summary of the method: as §1
SK-HEP1 = assay: Cytotoxicity against human SK-HEP1 cells assessed as inhibition of cell proliferation incubated for 4 hrs by MTS assay; format: functional, cell-based; conditions: SK-HEP1, 4 h; summary of the method: as §1
OVCAR-3 = assay: Cytotoxicity against human OVCAR-3 cells assessed as inhibition of cell proliferation incubated for 4 hrs by MTS assay; format: functional, cell-based; conditions: OVCAR-3, 4 h; summary of the method: as §1
PANC-1 = assay: Cytotoxicity against human PANC-1 cells assessed as inhibition of cell proliferation incubated for 4 hrs by MTS assay; format: functional, cell-based; conditions: PANC-1, 4 h; summary of the method: as §1
DU-145 = assay: Cytotoxicity against human DU-145 cells assessed as inhibition of cell proliferation incubated for 4 hrs by MTS assay; format: functional, cell-based; conditions: DU-145, 4 h; summary of the method: as §1
COLO 205 = assay: Cytotoxicity against human COLO 205 cells assessed as inhibition of cell proliferation incubated for 4 hrs by MTS assay; format: functional, cell-based; conditions: COLO 205, 4 h; summary of the method: as §1
[2] = Hemolytic activity in human red blood cells incubated for 1 hr by spectrophotometric microtiter plate reader method; format: toxicity, cell-based, Erythrocyte
[3] = Drug recovery in human plasma incubated for 20 hrs in presence of serine protease inhibitor AEBSF (reference value: 176 ng/ml); format: ADME, cell-free
[4] = Protein binding in Beagle dog plasma assessed as bound fraction at 200 to 1000 ng/ml incubated for 20 hrs in presence of AEBSF by LC-MS/MS analysis; format: ADME, cell-free, Canis lupus familiaris; conditions: dose 200-1000 ng/ml, read-out: PPB
Summary of the method: (§2)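 Pooled plasma (human volunteers; Han Wistar rat; Beagle dog) containing AEBSF 1 mg/mL. Spiked to 200, 500 or 1000 ng/mL final, in duplicate. Ultracentrifuged 45 000 rpm, 37 °C, 20 h. Supernatant quantified by LC–MS/MS. % bound = [(C − CS)/C] × 100. Values are upper limits because of residual degradation.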

[5] = Protein binding in human plasma assessed as bound fraction at 200 to 1000 ng/ml incubated for 20 hrs in presence of AEBSF by LC-MS/MS analysis; format: ADME, cell-free; conditions: dose 200-1000 ng/ml, read-out: PPB; summary of the method: as §2
[6] = Protein binding in Han Wistar rat plasma assessed as bound fraction at 200 to 1000 ng/ml incubated for 20 hrs in presence of AEBSF by LC-MS/MS analysis; format: ADME, cell-free; conditions: dose 200-1000 ng/ml, read-out: PPB; summary of the method: as §2
[7] = Half life in human plasma measured by RP-HPLC analysis; format: ADME, cell-free
[8] = Ratio of drug concentration in rat blood to plasma measured after 60 mins by LC-MS/MS analysis; format: ADME, cell-free
Summary of the method: (§3)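 Pooled fresh whole blood (≥3 male and 3 female human, beagle dog or rat donors) spiked to 200 ng/mL. Incubated ~37 °C on rotary mixer over 0–120 min. Hematocrit determined. Blood and plasma analysed by LC–MS/MS. Blood/plasma ratio = Cb/C. Cell association = {[C(1 − H)]/Cb} × 100. Values at 60 min, mean of two independent measurements.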

[9] = Ratio of drug concentration in Beagle dog blood to plasma measured after 60 mins by LC-MS/MS analysis; format: ADME, cell-free, Canis lupus familiaris; summary of the method: as §3
[10] = Ratio of drug concentration in human blood to plasma measured after 60 mins by LC-MS/MS analysis; format: ADME, cell-free; summary of the method: as §3
Cytochrome P450 2B6 [11] = biological target: T1, Cytochrome P450 2B6 (Homo sapiens, UniProt P20813); assay: Inhibition of CYP2B6 in human liver microsomes using bupropion as substrate assessed as reduction in substrate hydroxylation incubated for 5 mins in presence of beta-NADPH measured by LC-MS/MS analysis; format: ADME, Microsome
T1 sequence (P20813 whole entry, canonical isoform): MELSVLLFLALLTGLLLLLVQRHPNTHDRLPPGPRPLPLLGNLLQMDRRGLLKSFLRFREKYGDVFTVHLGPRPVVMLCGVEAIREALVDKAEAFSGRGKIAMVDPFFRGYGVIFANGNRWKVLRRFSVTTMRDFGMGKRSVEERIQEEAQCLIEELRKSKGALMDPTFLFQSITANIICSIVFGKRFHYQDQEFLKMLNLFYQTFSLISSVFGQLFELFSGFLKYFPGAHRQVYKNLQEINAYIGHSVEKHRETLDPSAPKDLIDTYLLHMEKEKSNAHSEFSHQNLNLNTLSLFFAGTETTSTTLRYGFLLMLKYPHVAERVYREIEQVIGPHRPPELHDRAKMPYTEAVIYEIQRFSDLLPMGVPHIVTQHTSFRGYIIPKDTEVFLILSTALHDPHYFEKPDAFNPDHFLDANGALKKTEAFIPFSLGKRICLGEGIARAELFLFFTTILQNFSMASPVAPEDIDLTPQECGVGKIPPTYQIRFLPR
Summary of the method: (§4)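 Pooled human liver microsomes (50 donors) in 100 mM phosphate, pH 7.4, with 2 mM β-NADPH. Protein 0.1 mg/mL (2A6, 2C8, 2C9, 2E1, 3A4) or 0.3 mg/mL (1A2, 2B6, 2C19, 2D6). Test article 0–100 μM final, preincubated ~37 °C 5 or 30 min before isoform-selective substrate. Quenched in methanol with internal standard. Metabolite measured by LC–MS/MS against standard curve. Duplicates, with selective inhibitor positive controls.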

Cytochrome P450 2C9 = Cytochrome P450 2C9 (Homo sapiens, UniProt P11712); assay: Inhibition of CYP2C9 in human liver microsomes using diclofenac as substrate assessed as reduction in substrate hydroxylation incubated for 5 mins in presence of beta-NADPH measured by LC-MS/MS analysis; format: ADME, Microsome; summary of the method: as §4
Sequence of Cytochrome P450 2C9 (P11712 whole entry): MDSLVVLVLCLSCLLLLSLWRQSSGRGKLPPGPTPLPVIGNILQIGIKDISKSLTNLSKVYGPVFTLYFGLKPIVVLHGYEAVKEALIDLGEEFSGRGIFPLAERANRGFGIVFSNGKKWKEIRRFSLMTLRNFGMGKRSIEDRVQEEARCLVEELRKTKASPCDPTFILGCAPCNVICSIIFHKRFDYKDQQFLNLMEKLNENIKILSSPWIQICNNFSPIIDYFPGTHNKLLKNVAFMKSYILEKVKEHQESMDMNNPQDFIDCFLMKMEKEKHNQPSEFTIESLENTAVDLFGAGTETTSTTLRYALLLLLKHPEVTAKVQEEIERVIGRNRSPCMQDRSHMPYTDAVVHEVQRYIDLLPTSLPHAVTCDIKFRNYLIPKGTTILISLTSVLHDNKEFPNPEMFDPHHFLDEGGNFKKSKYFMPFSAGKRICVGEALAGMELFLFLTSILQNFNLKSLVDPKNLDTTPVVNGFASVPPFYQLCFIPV

Cytochrome P450 3A4 [12] = biological target: T2, Cytochrome P450 3A4 (Homo sapiens, UniProt P08684); assay: Inhibition of CYP3A4 in human liver microsomes using testosterone as substrate assessed as reduction in substrate hydroxylation incubated for 5 mins in presence of beta-NADPH measured by LC-MS/MS analysis; format: ADME, Microsome; summary of the method: as §4
T2 sequence (P08684 whole entry): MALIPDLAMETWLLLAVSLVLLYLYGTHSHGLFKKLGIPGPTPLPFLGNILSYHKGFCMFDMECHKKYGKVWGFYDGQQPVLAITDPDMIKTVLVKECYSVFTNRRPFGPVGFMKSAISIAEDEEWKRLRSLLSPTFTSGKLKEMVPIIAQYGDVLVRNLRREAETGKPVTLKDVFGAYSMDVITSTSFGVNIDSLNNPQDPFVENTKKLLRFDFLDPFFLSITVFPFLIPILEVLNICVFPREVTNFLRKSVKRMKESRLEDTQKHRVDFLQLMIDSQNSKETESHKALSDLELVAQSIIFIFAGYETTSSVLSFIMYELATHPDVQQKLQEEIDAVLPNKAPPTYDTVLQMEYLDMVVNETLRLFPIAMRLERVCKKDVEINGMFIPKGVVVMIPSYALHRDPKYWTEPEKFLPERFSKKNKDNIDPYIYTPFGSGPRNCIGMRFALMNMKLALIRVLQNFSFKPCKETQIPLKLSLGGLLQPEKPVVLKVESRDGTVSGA

Cytochrome P450 3A4 [13] = biological target: T2, Cytochrome P450 3A4; assay: Inhibition of CYP3A4 in human liver microsomes using midazolam as substrate assessed as reduction in substrate hydroxylation incubated for 5 mins in presence of beta-NADPH measured by LC-MS/MS analysis; format: ADME, Microsome; summary of the method: as §4
Cytochrome P450 2B6 [14] = biological target: T1, Cytochrome P450 2B6; assay: Inhibition of CYP2B6 in human liver microsomes using bupropion as substrate assessed as reduction in substrate hydroxylation incubated for 30 mins in presence of beta-NADPH measured by LC-MS/MS analysis; format: ADME, Microsome; summary of the method: as §4

| Structure (SMILES) | IC50 (Ramos) [µM] | IC50 at 4 h [1] [µM] | IC50 (HL-60) [µM] | IC50 (MCF7) [µM] | IC50 (CEM-VLB) [µM] | IC50 (RPMI-8226) [µM] | IC50 (MDA-MB-231) [µM] | IC50 (T47D) [µM] | IC50 (HT-29) [µM] | IC50 (786-0) [µM] | IC50 (SK-HEP1) [µM] | IC50 (OVCAR-3) [µM] | IC50 (PANC-1) [µM] | IC50 (DU-145) [µM] | IC50 (COLO 205) [µM] | other results |
| --- | --- | --- | --- | --- | --- | --- | --- | --- | --- | --- | --- | --- | --- | --- | --- | --- |
| NCCCC[C@H](NC(=O)[C@H](Cc1c[nH]c2ccccc12)NC(=O)[C@H](Cc1c[nH]c2ccccc12)NC(=O)[C@H](CCCCN)NC(=O)[C@H](CCCCN)NC(=O)[C@H](Cc1c[nH]c2ccccc12)NC(=O)[C@H](Cc1ccc(-c2ccccc2)cc1)NC(=O)[C@H](CCCCN)NC(=O)[C@@H](N)CCCCN)C(N)=O (H-KK[Bip]WKKWWK-NH2) | 3.8 | 87 | 6.1 | 4.9 | 4 | 4.1 | 9.3 | 2.4 | 8.9 | 13.8 | 7.9 | 14.1 | 9.5 | 8.2 | 5.7 |  |
| NCCCC[C@H](NC(=O)C(NC(=O)[C@H](Cc1c[nH]c2ccccc12)NC(=O)[C@H](CCCCN)NC(=O)[C@H](CCCCN)NC(=O)[C@H](Cc1c[nH]c2ccccc12)NC(=O)[C@H](Cc1c[nH]c2ccccc12)NC(=O)[C@H](CCCCN)NC(=O)[C@@H](N)CCCCN)C(c1ccccc1)c1ccccc1)C(N)=O (some centres undefined) (H-KKWWKKW[ξDip]K-NH2) | 1.7 | 34.3 | 2.1 | 2.5 | 2.4 | 1.9 | 3.6 | 1.2 | 3.3 | 5.8 | 5.1 | 5.2 | 3.8 | 3.9 | 2.6 | EC50 at 1 h [2]: > 695 µM; Drug recovery [3]: 131 ng/mL; fraction unbound at 20 h [4]: > 0.08; fraction unbound at 20 h [5]: > 0.2; fraction unbound at 20 h [6]: > 0.25; half-life [7]: 2.67 h; blood plasma ratio at 1 h [8]: 1.03; blood plasma ratio at 1 h [9]: 2.19; blood plasma ratio at 1 h [10]: 0.76; IC50 (Cytochrome P450 2B6 [11]): 27.7 µM; IC50 (Cytochrome P450 2C9): 8.8 µM; IC50 (Cytochrome P450 3A4 [12]): 9.3 µM; IC50 (Cytochrome P450 3A4 [13]): 18.8 µM; IC50 (Cytochrome P450 2B6 [14]): 18.6 µM |
| N=C(N)NCCC[C@H](NC(=O)[C@H](Cc1c[nH]c2ccccc12)NC(=O)[C@H](Cc1c[nH]c2ccccc12)NC(=O)[C@H](CCCNC(=N)N)NC(=O)[C@H](CCCNC(=N)N)NC(=O)C(NC(=O)[C@H](Cc1c[nH]c2ccccc12)NC(=O)[C@H](CCCNC(=N)N)NC(=O)[C@@H](N)CCCNC(=N)N)C(c1ccccc1)c1ccccc1)C(N)=O (some centres undefined) (H-RRW[ξDip]RRWWR-NH2) | 2.8 | 76 | 6.7 | 6.6 | 3.6 | 4.1 | 7.6 | 3.5 | 11.5 | 7.5 | 6.3 | 8.4 | 12.5 | 6.8 | 6.7 |  |
| NCCCC[C@H](NC(=O)[C@H](Cc1c[nH]c2ccccc12)NC(=O)[C@H](CCCCN)NC(=O)[C@H](CCCCN)NC(=O)C(NC(=O)[C@H](Cc1c[nH]c2ccccc12)NC(=O)[C@H](CCCCN)NC(=O)[C@H](CCCCN)NC(=O)[C@@H](N)Cc1c[nH]c2ccccc12)C(c1ccccc1)c1ccccc1)C(N)=O (some centres undefined) (H-WKKW[ξDip]KKWK-NH2) | 5.4 | 122 | 8 | 11 | 5.3 | 6 | 13 | 4.8 | 11 | 19.2 | 15.6 | 13.9 | 17.1 | 12.4 | 8.7 |  |
| NCCCC[C@H](NC(=O)[C@H](Cc1c[nH]c2ccccc12)NC(=O)[C@H](Cc1c[nH]c2ccccc12)NC(=O)[C@H](CCCCN)NC(=O)[C@H](CCCCN)NC(=O)[C@H](Cc1c[nH]c2ccccc12)NC(=O)C(Cc1ccc(-c2ccccc2)cc1)NC(=O)[C@H](CCCCN)NC(=O)[C@@H](N)CCCCN)C(N)=O (some centres undefined) (H-KK[ξBip]WKKWWK-NH2) | 3.2 | 151 | 6.1 | 8.4 | 5.7 | 4 | 10.8 | 4.2 | 10.5 | 16.8 | 12.6 | 14.3 | 10.8 | 8.8 | 4.9 |  |

— ChEMBL document CHEMBL5257020, “Discovery of a 9-mer Cationic Peptide (LTX-315) as a Potential First in Class Oncolytic Peptide” (J Med Chem, 2016)
